Measured values: ChEMBL document CHEMBL1152489, “Synthesis and biological evaluation of a novel series of 1,5-benzothiazepine derivatives as potential antimicrobial agents” (2009)
Calls of active or inactive are those of the source. The rule behind the calls is not given here.

Legend:
Candida albicans [1] = assay: Antifungal activity against Candida albicans ATCC 10231 at 200 ug/disk after 24 hrs by disk diffusion method; type: functional; conditions: for zone of inhibition at 200 µg/disc: ATCC 10231, 24 h, read-out: IZ
Summary of the method: (§1)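 Disk diffusion on media seeded with the organism. Sterile paper discs (6 mm) carried test compound dissolved in DMSO at 12.5, 50, 100 or 200 µg/disc. DMSO-only discs served as controls. Plates were incubated 24 h at 37 °C. The read-out is the growth-inhibition zone diameter in mm, averaged over three trials (±1 mm).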

Candida albicans [2] = assay: Antifungal activity against Candida albicans ATCC 10231 at 100 ug/disk after 24 hrs by disk diffusion method; type: functional; conditions: for zone of inhibition at 100 µg/disc: ATCC 10231, 24 h, read-out: IZ; summary of the method: as §1
Candida albicans [3] = assay: Antifungal activity against Candida albicans ATCC 10231 at 50 ug/disk after 24 hrs by disk diffusion method; type: functional; conditions: for zone of inhibition at 50 µg/disc: ATCC 10231, 24 h, read-out: IZ; summary of the method: as §1
Staphylococcus aureus [4] = assay: Antibacterial activity against Staphylococcus aureus ATCC 25923 at 200 ug/disk after 24 hrs by disk diffusion method; type: functional; conditions: for zone of inhibition at 200 µg/disc: ATCC 25923, 24 h, read-out: IZ; summary of the method: as §1
Staphylococcus aureus [5] = assay: Antibacterial activity against Staphylococcus aureus ATCC 25923 at 100 ug/disk after 24 hrs by disk diffusion method; type: functional; conditions: for zone of inhibition at 100 µg/disc: ATCC 25923, 24 h, read-out: IZ; summary of the method: as §1
Staphylococcus aureus [6] = assay: Antibacterial activity against Staphylococcus aureus ATCC 25923 at 50 ug/disk after 24 hrs by disk diffusion method; type: functional; conditions: for zone of inhibition at 50 µg/disc: ATCC 25923, 24 h, read-out: IZ; summary of the method: as §1
[7] = tested on: Staphylococcus epidermidis; assay: Antibacterial activity against Staphylococcus epidermidis ATCC 26069 at 200 ug/disk after 24 hrs by disk diffusion method; type: functional; conditions: for zone of inhibition at 200 µg/disc: ATCC 26069, 24 h, read-out: IZ; summary of the method: as §1
[8] = tested on: Staphylococcus epidermidis; assay: Antibacterial activity against Staphylococcus epidermidis ATCC 26069 at 100 ug/disk after 24 hrs by disk diffusion method; type: functional; conditions: for zone of inhibition at 100 µg/disc: ATCC 26069, 24 h, read-out: IZ; summary of the method: as §1
[9] = tested on: Staphylococcus epidermidis; assay: Antibacterial activity against Staphylococcus epidermidis ATCC 26069 at 50 ug/disk after 24 hrs by disk diffusion method; type: functional; conditions: for zone of inhibition at 50 µg/disc: ATCC 26069, 24 h, read-out: IZ; summary of the method: as §1
Escherichia coli [10] = assay: Antibacterial activity against Escherichia coli ATCC 44752 at 200 ug/disk after 24 hrs by disk diffusion method; type: functional, organism-based; summary of the method: as §1
Escherichia coli [11] = assay: Antibacterial activity against Escherichia coli ATCC 44752 at 100 ug/disk after 24 hrs by disk diffusion method; type: functional, organism-based; summary of the method: as §1
Escherichia coli [12] = assay: Antibacterial activity against Escherichia coli ATCC 44752 at 50 ug/disk after 24 hrs by disk diffusion method; type: functional, organism-based; summary of the method: as §1
Candida albicans [13] = assay: Antifungal activity against Candida albicans ATCC 10231 after 24 hrs by disk diffusion method; type: functional, organism-based; summary of the method: as §1
Staphylococcus aureus [14] = assay: Antibacterial activity against Staphylococcus aureus ATCC 25923 after 24 hrs by disk diffusion method; type: functional, organism-based; summary of the method: as §1
[15] = tested on: Staphylococcus epidermidis; assay: Antibacterial activity against Staphylococcus epidermidis ATCC 26069 after 24 hrs by disk diffusion method; type: functional, organism-based; summary of the method: as §1
Candida albicans [16] = assay: Antifungal activity against Candida albicans ATCC 10231 at <12.5 ug/disk after 24 hrs by disk diffusion method; type: functional, organism-based; summary of the method: as §1
Staphylococcus aureus [17] = assay: Antibacterial activity against Staphylococcus aureus ATCC 25923 at <12.5 ug/disk after 24 hrs by disk diffusion method; type: functional, organism-based; summary of the method: as §1
[18] = tested on: Staphylococcus epidermidis; assay: Antibacterial activity against Staphylococcus epidermidis ATCC 26069 at <12.5 ug/disk after 24 hrs by disk diffusion method; type: functional, organism-based; summary of the method: as §1
Candida albicans [19] = assay: Antifungal activity against Candida albicans ATCC 10231 at 25 ug/disk after 24 hrs by disk diffusion method; type: functional; conditions: ATCC 10231, 24 h, read-out: IZ
Summary of the method: (§2)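 Disc diffusion: sterile 6 mm paper discs impregnated with compound dissolved in DMSO, placed on the surface of medium inoculated with the microorganism; DMSO-only discs served as controls. Plates were incubated at 37 °C for 24 h. Growth-inhibition zone diameter (mm) was read and averaged over three trials.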

Staphylococcus aureus [20] = assay: Antibacterial activity against Staphylococcus aureus ATCC 25923 at 30 ug/disk after 24 hrs by disk diffusion method; type: functional; conditions: ATCC 25923, 24 h, read-out: IZ; summary of the method: as §2
[21] = tested on: Staphylococcus epidermidis; assay: Antibacterial activity against Staphylococcus epidermidis ATCC 26069 at 30 ug/disk after 24 hrs by disk diffusion method; type: functional; conditions: ATCC 26069, 24 h, read-out: IZ; summary of the method: as §2
Escherichia coli [22] = assay: Antibacterial activity against Escherichia coli ATCC 44752 at 30 ug/disk after 24 hrs by disk diffusion method; type: functional; conditions: ATCC 44752, 24 h, read-out: IZ; summary of the method: as §2

SMILES | zone of inhibition at 200 µg/disc (Candida albicans [1]) | zone of inhibition at 100 µg/disc (Candida albicans [2]) | zone of inhibition at 50 µg/disc (Candida albicans [3]) | zone of inhibition at 200 µg/disc (Staphylococcus aureus [4]) | zone of inhibition at 100 µg/disc (Staphylococcus aureus [5]) | zone of inhibition at 50 µg/disc (Staphylococcus aureus [6]) | zone of inhibition at 200 µg/disc [7] | zone of inhibition at 100 µg/disc [8] | zone of inhibition at 50 µg/disc [9] | inhibition zone (IZ) (Escherichia coli [10]) | inhibition zone (IZ) (Escherichia coli [11]) | inhibition zone (IZ) (Escherichia coli [12]) | also measured
CC(=O)C1=C(C)Nc2ccccc2SC1c1ccc(Cl)cc1 (stereo unspecified) | 24 mm | 21 mm | 18 mm | 15 mm | 14 mm | 12 mm | 19 mm | 17 mm | 17 mm | inactive | inactive | inactive | Activity (Candida albicans [13]): Dose-dependent effect; Activity (Staphylococcus aureus [14]): Dose-dependent effect; Activity [15]: Dose-dependent effect; Activity (Candida albicans [16]): inactive; Activity (Staphylococcus aureus [17]): inactive; Activity [18]: inactive
CC(=O)C1=C(C)Nc2cc(Cl)ccc2SC1c1ccc(Br)cc1 (stereo unspecified) | 15 mm | 11 mm | 10 mm | 11 mm | 10 mm | 9 mm | 11 mm | 10 mm | 9 mm | inactive | inactive | inactive | 
CCOC(=O)C1C(C)=Nc2ccccc2SC1c1ccc(O)cc1 (stereo unspecified) | 30 mm | 24 mm | 14 mm | 18 mm | 15 mm | 7 mm | 20 mm | 16 mm | 10 mm | inactive | inactive | inactive | Activity (Candida albicans [13]): Dose-dependent effect; Activity (Staphylococcus aureus [14]): Dose-dependent effect; Activity [15]: Dose-dependent effect; Activity (Candida albicans [16]): inactive; Activity (Staphylococcus aureus [17]): inactive; Activity [18]: inactive
OC(Cn1cncn1)(Cn1cncn1)c1ccc(F)cc1F [FLUCONAZOLE] |  |  |  |  |  |  |  |  |  |  |  |  | zone of inhibition at 25 µg/disc (Candida albicans [19]): 23 mm
CC(=O)C1=C(C)Nc2cc(Cl)ccc2SC1c1ccccc1Cl (stereo unspecified) | 15 mm | 12 mm | 10 mm | 11 mm | 8 mm | 7 mm | 10 mm | 7 mm | 7 mm | inactive | inactive | inactive | 
CCOC(=O)C1=C(C)Nc2ccccc2SC1c1ccc(F)cc1 (stereo unspecified) |  |  |  |  |  |  |  |  |  | inactive | inactive | inactive | inhibition zone (IZ) (Candida albicans [1]): inactive; inhibition zone (IZ) (Candida albicans [2]): inactive; inhibition zone (IZ) (Candida albicans [3]): inactive; inhibition zone (IZ) (Staphylococcus aureus [4]): inactive; inhibition zone (IZ) (Staphylococcus aureus [5]): inactive; inhibition zone (IZ) (Staphylococcus aureus [6]): inactive; inhibition zone (IZ) [7]: inactive; inhibition zone (IZ) [8]: inactive; inhibition zone (IZ) [9]: inactive
CN[C@H](CC(C)C)C(=O)N[C@H]1C(=O)N[C@@H](CC(N)=O)C(=O)N[C@H]2C(=O)N[C@H]3C(=O)N[C@H](C(=O)N[C@H](C(=O)O)c4cc(O)cc(O)c4-c4cc3ccc4O)[C@H](O)c3ccc(c(Cl)c3)Oc3cc2cc(c3O[C@@H]2O[C@H](CO)[C@@H](O)[C@H](O)[C@H]2O[C@H]2C[C@](C)(N)[C@H](O)[C@H](C)O2)Oc2ccc(cc2Cl)[C@H]1O [VANCOMYCIN] |  |  |  |  |  |  |  |  |  |  |  |  | zone of inhibition at 30 µg/disc (Staphylococcus aureus [20]): 18 mm; zone of inhibition at 30 µg/disc [21]: 18 mm; zone of inhibition at 30 µg/disc (Escherichia coli [22]): 8 mm
